Measured values published in paper PMC6380921 (Environmental science & technology, 2019).

Assays:
recombinant human CYP2B6 [1] = molecular target: T1, recombinant human CYP2B6 (Homo sapiens, UniProt P20813); assay: PCB biotransformation assay with recombinant human CYP2B6; assay type: in vitro ADME; settings: for enantiomeric fraction (EF) of OH-PCB metabolite, CYP2B6: EF = Area E1/(Area E1 + Area E2), 50 μM PCB, 60 min, 37 °C, 10 pmol/mL P450; for metabolite as percent of ΣOH-PCBs of the parent PCB, CYP2B6: racemic PCB 50 µM, 10 pmol P450/mL, 37°C, mean ± SD
T1 sequence (P20813 1-491): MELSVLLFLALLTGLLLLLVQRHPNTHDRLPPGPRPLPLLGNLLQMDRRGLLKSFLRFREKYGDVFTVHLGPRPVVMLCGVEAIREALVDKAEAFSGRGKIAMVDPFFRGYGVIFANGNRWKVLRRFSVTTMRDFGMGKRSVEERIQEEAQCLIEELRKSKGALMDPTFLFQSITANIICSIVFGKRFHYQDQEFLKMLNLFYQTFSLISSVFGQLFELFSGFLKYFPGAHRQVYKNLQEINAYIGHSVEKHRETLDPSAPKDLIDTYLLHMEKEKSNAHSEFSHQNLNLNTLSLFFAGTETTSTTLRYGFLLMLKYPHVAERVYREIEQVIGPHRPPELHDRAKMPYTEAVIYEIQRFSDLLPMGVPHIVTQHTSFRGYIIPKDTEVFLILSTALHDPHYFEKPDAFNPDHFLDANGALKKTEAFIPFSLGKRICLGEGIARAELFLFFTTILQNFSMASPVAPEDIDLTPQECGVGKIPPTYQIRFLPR

[2] = test system: human liver microsomes (HLMs); settings: cited from earlier work; for enantiomeric fraction (EF) of 5-hydroxylated metabolites, HLMs: metabolism studies with HLMs; for enantiomeric fraction (EF) of 1,2-shift products, HLMs: incubations with HLMs; for ratio of 3–103: 5–95: 4–95: 4’−95 (relative to 4’−95 = 1), HLMs: PCB 95 with HLMs
recombinant human CYP1A2 [3] = molecular target: T2, recombinant human CYP1A2 (Homo sapiens, UniProt P05177); assay: PCB biotransformation assay with recombinant human CYP1A2; assay type: in vitro ADME; settings: racemic PCB 50 µM; 10 pmol P450/mL; 37°C
T2 sequence (P05177 1-516): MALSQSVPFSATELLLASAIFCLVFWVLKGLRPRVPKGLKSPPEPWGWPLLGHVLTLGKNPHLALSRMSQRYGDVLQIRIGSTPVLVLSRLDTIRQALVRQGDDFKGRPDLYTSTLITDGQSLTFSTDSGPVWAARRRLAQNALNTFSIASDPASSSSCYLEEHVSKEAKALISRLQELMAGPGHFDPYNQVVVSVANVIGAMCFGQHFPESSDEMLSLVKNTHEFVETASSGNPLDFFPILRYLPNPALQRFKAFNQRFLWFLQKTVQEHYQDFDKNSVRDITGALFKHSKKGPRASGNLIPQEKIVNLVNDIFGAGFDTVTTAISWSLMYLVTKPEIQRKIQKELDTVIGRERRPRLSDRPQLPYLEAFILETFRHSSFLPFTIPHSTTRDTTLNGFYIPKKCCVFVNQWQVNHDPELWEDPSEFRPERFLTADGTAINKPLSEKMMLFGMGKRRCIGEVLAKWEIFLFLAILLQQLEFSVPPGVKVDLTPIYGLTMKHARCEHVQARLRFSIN
In short: (§1)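 Human P450 co-expressed with human CYP-reductase in E. coli, 10 pmol/mL, in 0.1 M phosphate pH 7.4 with 3 mM MgCl2 and NADPH-regenerating system (~1 mM NADPH final). After 5 min preincubation, racemic PCB added (50 µM final, DMSO ≤0.5% v/v); incubated up to 60 min at 37°C; stopped with ice-cold NaOH plus heating. OH-PCBs identified as methylated derivatives by high-resolution GC/TOF-MS in 60-min extracts. Control Bactosomes; triplicates.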

recombinant human CYP3A4 [4] = molecular target: T3, recombinant human CYP3A4 (Homo sapiens, UniProt P08684); assay: PCB biotransformation assay with recombinant human CYP3A4; assay type: in vitro ADME; settings: racemic PCB 50 µM; 10 pmol P450/mL; 37°C
In short: as §1

recombinant human CYP2B6 [5] = molecular target: T1, recombinant human CYP2B6; settings: cited from earlier work
recombinant human CYP2E1 = recombinant human CYP2E1 (Homo sapiens, UniProt P05181); settings: cited from earlier work
recombinant human CYP1A2 [6] = molecular target: T2, recombinant human CYP1A2; settings: cited from earlier work
recombinant human CYP3A4 [7] = molecular target: T3, recombinant human CYP3A4; settings: cited from earlier work
recombinant human CYP2A6 = molecular target: T4, recombinant human CYP2A6 (Homo sapiens, UniProt P11509); assay: PCB biotransformation assay with recombinant human CYP2A6; assay type: in vitro ADME; settings: for enantiomeric fraction (EF) of OH-PCB metabolite, CYP2A6: EF = Area E1/(Area E1 + Area E2), 50 μM PCB, 60 min, 37 °C, 10 pmol/mL P450; for metabolite as percent of ΣOH-PCBs of the parent PCB, CYP2A6: racemic PCB 50 µM, 10 pmol P450/mL, 37°C, mean ± SD; for ratio of 3–103: 5–95: 4–95: 4’−95 (relative to 4’−95 = 1), recombinant CYP2A6: PCB 95 incubation
T4 sequence (P11509 1-494): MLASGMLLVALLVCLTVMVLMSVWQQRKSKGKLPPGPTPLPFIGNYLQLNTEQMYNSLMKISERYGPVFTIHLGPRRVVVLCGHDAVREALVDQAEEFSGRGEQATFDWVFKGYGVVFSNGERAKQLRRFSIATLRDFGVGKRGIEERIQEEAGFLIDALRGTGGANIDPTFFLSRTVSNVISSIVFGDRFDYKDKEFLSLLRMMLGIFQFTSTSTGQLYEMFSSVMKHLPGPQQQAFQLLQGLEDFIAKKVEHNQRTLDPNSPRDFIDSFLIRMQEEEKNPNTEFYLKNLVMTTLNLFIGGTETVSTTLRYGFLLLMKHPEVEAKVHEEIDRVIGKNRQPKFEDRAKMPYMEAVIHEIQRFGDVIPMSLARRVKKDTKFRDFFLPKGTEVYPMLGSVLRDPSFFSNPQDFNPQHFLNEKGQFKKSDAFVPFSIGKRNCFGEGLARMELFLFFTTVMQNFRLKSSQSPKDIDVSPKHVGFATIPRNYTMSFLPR

T3 sequence (P08684 whole entry): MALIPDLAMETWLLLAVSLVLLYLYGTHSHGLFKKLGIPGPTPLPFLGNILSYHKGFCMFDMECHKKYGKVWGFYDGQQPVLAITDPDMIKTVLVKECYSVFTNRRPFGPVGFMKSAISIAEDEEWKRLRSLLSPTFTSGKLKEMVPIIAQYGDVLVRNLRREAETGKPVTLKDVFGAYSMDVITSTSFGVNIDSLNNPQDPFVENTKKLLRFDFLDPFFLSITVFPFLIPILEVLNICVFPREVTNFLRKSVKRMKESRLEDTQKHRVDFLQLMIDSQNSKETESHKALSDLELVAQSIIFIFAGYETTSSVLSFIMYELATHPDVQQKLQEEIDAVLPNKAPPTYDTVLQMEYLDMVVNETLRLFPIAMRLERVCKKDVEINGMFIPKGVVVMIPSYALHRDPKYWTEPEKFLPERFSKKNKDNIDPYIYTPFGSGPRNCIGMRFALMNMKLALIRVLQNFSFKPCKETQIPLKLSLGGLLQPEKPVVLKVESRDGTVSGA
recombinant human CYP2E1, sequence (P05181 whole entry): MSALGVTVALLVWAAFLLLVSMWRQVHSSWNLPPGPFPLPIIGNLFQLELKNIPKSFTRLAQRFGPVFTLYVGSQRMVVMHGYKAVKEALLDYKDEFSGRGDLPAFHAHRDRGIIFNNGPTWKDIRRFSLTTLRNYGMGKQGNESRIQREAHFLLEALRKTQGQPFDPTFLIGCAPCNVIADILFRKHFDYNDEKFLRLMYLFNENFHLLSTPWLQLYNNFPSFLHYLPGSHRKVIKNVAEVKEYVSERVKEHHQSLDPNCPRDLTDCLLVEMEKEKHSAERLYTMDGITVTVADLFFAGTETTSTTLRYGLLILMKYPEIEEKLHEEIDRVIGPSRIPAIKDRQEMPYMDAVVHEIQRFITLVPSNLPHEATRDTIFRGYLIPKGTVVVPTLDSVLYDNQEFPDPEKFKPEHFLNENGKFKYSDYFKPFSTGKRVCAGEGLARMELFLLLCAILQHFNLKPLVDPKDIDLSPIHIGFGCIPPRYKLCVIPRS

Compound: Oc1cc(Cl)c(Cl)c(-c2ccc(Cl)cc2Cl)c1Cl [5–91]
- enantiomeric fraction (EF) of OH-PCB metabolite, CYP2B6 (recombinant human CYP2B6 [1]): 0.49
- metabolite as percent of ΣOH-PCBs of the parent PCB, CYP2B6 (recombinant human CYP2B6 [1]): 98.4 ± 0.1%
- enantiomeric fraction (EF) of 5-hydroxylated metabolites, HLMs [2]: 0.47

Compound: Clc1ccc(Cl)c(-c2c(Cl)ccc(Cl)c2Cl)c1 [PCB 95, 2,2’,3,5’,6-pentachlorobiphenyl]
- OH-PCB metabolites detected in incubations with CYP1A2 (recombinant human CYP1A2 [3]): no metabolites were detected
- OH-PCB metabolites detected in incubations with CYP3A4 (recombinant human CYP3A4 [4]): no metabolites were detected
- oxidation by CYP2B6, earlier studies (recombinant human CYP2B6 [5]): did not observe any oxidation
- oxidation by CYP2E1, earlier studies (recombinant human CYP2E1): did not observe any oxidation
- metabolism by recombinant CYP1A2, earlier studies (recombinant human CYP1A2 [6]): did not metabolize
- metabolism by recombinant CYP3A4, earlier studies (recombinant human CYP3A4 [7]): did not metabolize

Compound: Oc1c(Cl)cc(Cl)c(-c2ccc(Cl)cc2Cl)c1Cl [3–100]
- enantiomeric fraction (EF) of OH-PCB metabolite, CYP2A6 (recombinant human CYP2A6): 0.92
- metabolite as percent of ΣOH-PCBs of the parent PCB, CYP2A6 (recombinant human CYP2A6): 81 ± 2%
- enantiomeric fraction (EF) of 1,2-shift products, HLMs [2]: 0.85

Compound: Clc1ccc(Cl)c(-c2c(Cl)ccc(Cl)c2Cl)c1Cl [PCB 136, 2,2’,3,3’,6,6’-hexachlorobiphenyl]
- OH-PCB metabolites detected in incubations with CYP1A2 (recombinant human CYP1A2 [3]): no metabolites were detected
- OH-PCB metabolites detected in incubations with CYP3A4 (recombinant human CYP3A4 [4]): no metabolites were detected

Compound: Oc1c(Cl)cc(Cl)c(-c2cc(Cl)ccc2Cl)c1Cl [3–103]
- enantiomeric fraction (EF) of OH-PCB metabolite, CYP2A6 (recombinant human CYP2A6): 0.99
- ratio of 3–103: 5–95: 4–95: 4’−95 (relative to 4’−95 = 1), recombinant CYP2A6 (recombinant human CYP2A6): 0.11
- ratio of 3–103: 5–95: 4–95: 4’−95 (relative to 4’−95 = 1), HLMs [2]: 0.11

Compound: Clc1ccc(Cl)c(-c2cc(Cl)ccc2Cl)c1 [PCB 52, 2,2’,5,5’-tetrachlorobiphenyl]
- oxidation by CYP2B6, earlier studies (recombinant human CYP2B6 [5]): did not observe any oxidation
- oxidation by CYP2E1, earlier studies (recombinant human CYP2E1): did not observe any oxidation
- metabolism by recombinant CYP1A2, earlier studies (recombinant human CYP1A2 [6]): did not metabolize
- metabolism by recombinant CYP3A4, earlier studies (recombinant human CYP3A4 [7]): did not metabolize

Compound: Clc1ccc(-c2c(Cl)ccc(Cl)c2Cl)c(Cl)c1Cl [PCB 132, 2,2’,3,3’,4,6’-hexachlorobiphenyl]
- OH-PCB metabolites detected in incubations with CYP1A2 (recombinant human CYP1A2 [3]): no metabolites were detected
- OH-PCB metabolites detected in incubations with CYP3A4 (recombinant human CYP3A4 [4]): no metabolites were detected

Compound: Oc1cc(Cl)c(Cl)c(-c2c(Cl)ccc(Cl)c2Cl)c1Cl [5–136]
- ratio of 5–136: 4–136 (4–136 = 1) formed with CYP2A6 (recombinant human CYP2A6; PCB 136 incubation): 0.3
- enantiomeric fraction (EF) of OH-PCB metabolite, CYP2B6 (recombinant human CYP2B6 [1]): 0.50
- metabolite as percent of ΣOH-PCBs of the parent PCB, CYP2B6 (recombinant human CYP2B6 [1]): 94 ± 0.3%
- ratio of 5–136: 4–136 (4–136 = 1), HLMs ([2]; PCB 136 with HLMs): 0.39
- ratio of 5–136: 4–136 (4–136 = 1), HLMs, earlier study ([2]; PCB 136 with HLMs): 1.3
- enantiomeric fraction (EF) of 5-hydroxylated metabolites, HLMs [2]: 0.31

Compound: Oc1cc(Cl)c(Cl)c(-c2ccc(Cl)c(Cl)c2Cl)c1Cl [5’−132]
- enantiomeric fraction (EF) of OH-PCB metabolite, CYP2B6 (recombinant human CYP2B6 [1]): 0.32
- metabolite as percent of ΣOH-PCBs of the parent PCB, CYP2B6 (recombinant human CYP2B6 [1]): 81 ± 7%
- enantiomeric fraction (EF) of 5-hydroxylated metabolites, HLMs [2]: 0.19

Compound: Oc1c(Cl)cc(Cl)c(-c2ccc(Cl)c(Cl)c2Cl)c1Cl [3’−140]
- metabolite as percent of ΣOH-PCBs of the parent PCB, CYP2A6 (recombinant human CYP2A6): 67 ± 1%
- enantiomeric fraction (EF) of 1,2-shift products, HLMs [2]: 0.84

Compound: Oc1cc(Cl)c(Cl)c(-c2cc(Cl)ccc2Cl)c1Cl [5–95]
- ratio of 3–103: 5–95: 4–95: 4’−95 (relative to 4’−95 = 1), recombinant CYP2A6 (recombinant human CYP2A6): 0.04
- formation rate by CYP2B6, times lower compared to CYP2A6 (recombinant human CYP2B6 [1]; PCB 95 incubation): 2 times
- ratio of 3–103: 5–95: 4–95: 4’−95 (relative to 4’−95 = 1), HLMs [2]: 0.06

Compound: Oc1cc(Cl)c(-c2ccc(Cl)cc2Cl)c(Cl)c1Cl [4–91]
- enantiomeric fraction (EF) of OH-PCB metabolite, CYP2A6 (recombinant human CYP2A6): 0.39
- enantiomeric fraction (EF) of OH-PCB metabolite, CYP2B6 (recombinant human CYP2B6 [1]): 0.60

Compound: Oc1cc(Cl)c(-c2c(Cl)ccc(Cl)c2Cl)c(Cl)c1Cl [4–136]
- enantiomeric fraction (EF) of OH-PCB metabolite, CYP2A6 (recombinant human CYP2A6): 0.10
- metabolite as percent of ΣOH-PCBs of the parent PCB, CYP2A6 (recombinant human CYP2A6): 64 ± 2%

Compound: Clc1ccc(-c2c(Cl)ccc(Cl)c2Cl)c(Cl)c1 [PCB 91, 2,2’,3,4’,6-pentachlorobiphenyl]
- OH-PCB metabolites detected in incubations with CYP1A2 (recombinant human CYP1A2 [3]): no metabolites were detected
- OH-PCB metabolites detected in incubations with CYP3A4 (recombinant human CYP3A4 [4]): no metabolites were detected
